Measured values as given in ChEMBL document CHEMBL1127414 (J Med Chem, 1994).

Legend:
Squalene synthase = biological target: T1, Squalene synthase (Rattus norvegicus, UniProt Q02769); experiment: Tested for inhibition against squalene synthase enzyme in rat liver
T1 sequence (Q02769 whole entry): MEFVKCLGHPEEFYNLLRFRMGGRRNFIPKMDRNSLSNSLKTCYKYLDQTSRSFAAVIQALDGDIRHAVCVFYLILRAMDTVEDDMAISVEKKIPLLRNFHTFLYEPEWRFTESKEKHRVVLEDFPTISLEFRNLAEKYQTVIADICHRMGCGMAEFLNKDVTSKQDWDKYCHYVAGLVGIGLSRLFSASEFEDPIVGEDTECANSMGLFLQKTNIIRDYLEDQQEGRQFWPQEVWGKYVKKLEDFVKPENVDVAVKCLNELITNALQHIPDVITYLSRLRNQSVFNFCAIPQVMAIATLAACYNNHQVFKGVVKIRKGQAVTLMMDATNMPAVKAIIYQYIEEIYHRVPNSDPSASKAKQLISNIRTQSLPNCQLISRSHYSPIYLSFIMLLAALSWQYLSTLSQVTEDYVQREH

Mus musculus = experiment: Ability to inhibit the incorporation of [5-3H]-mevalonolactone into cholesterol by in vivo mouse assay by peroral administration at a dose of 24 mg/kg; type: functional; conditions: route oral
How it was run: (§1)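 Female Swiss Webster mice (~25 g), six per group, dosed po by gavage with inhibitor suspended in 5% emulphor. 30 min later, 0.5 μCi/mouse [5-3H]mevalonolactone in saline given sc. Livers removed 30 min after that and saponified in KOH/EtOH overnight at 55 °C, then petroleum-ether extracted. Nonsaponifiable dpm counted. Compounds first tested at a single dose (typically 12 or 24 mg/kg).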

[1] = biological target: T2, Squalene synthase (Rattus norvegicus) (UniProt Q02769); experiment: Concentration required to inhibit rat liver squalene synthase enzyme relative to control (L-694,599)
T2 sequence (whole entry): T1 sequence (Q02769 whole entry)
How it was run: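 Enzyme from rat liver. […] Inhibitors added in DMSO (0.3% final) as 3-fold serial dilutions, usually up to 30 ng/mL (about 40 nM). IC50 read from % inhibition vs log concentration.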

[2] = biological target: T3, Squalene synthase (Mus musculus) (UniProt P53798); experiment: Tested for the effective dose required for the incorporation of [5-3H]-mevalonolactone into cholesterol by in vivo mouse assay by peroral administration; type: functional, organism-based; how it was run: as §1
T3 sequence (whole entry): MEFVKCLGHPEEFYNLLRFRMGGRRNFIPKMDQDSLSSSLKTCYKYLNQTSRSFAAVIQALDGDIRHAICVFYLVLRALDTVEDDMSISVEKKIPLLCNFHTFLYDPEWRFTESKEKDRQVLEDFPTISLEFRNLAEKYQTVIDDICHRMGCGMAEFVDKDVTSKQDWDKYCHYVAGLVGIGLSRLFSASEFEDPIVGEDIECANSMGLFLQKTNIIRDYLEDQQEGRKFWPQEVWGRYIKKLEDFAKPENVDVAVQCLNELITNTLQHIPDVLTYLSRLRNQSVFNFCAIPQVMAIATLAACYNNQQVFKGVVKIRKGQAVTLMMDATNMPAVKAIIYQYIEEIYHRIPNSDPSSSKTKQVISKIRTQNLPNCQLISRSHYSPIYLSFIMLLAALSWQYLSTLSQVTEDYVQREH

| SMILES | IC50 (Squalene synthase) | inhibition in vivo at 24 mg/kg (Mus musculus) | Relative activity [1] | ED50 [2] |
| --- | --- | --- | --- | --- |
| C=C(CCC12OC(C(=O)O)C(O)(C(=O)O)C(C(=O)O)(O1)[C@H](OC(=O)CCC)[C@H]2O)[C@@H](OC(=O)CC)[C@H](C)Cc1ccccc1 (stereo partly drawn) | 8.8 nM | 67% | 0.03 | – |
| C=C(CCC12OC(C(=O)O)C(O)(C(=O)O)C(C(=O)O)(O1)[C@H](OC(=S)NC(C)C)[C@H]2O)[C@@H](OC(C)=O)[C@H](C)Cc1ccccc1 (stereo partly drawn) | 14 nM | – | – | – |
| C=C(CCC12OC(C(=O)O)C(O)(C(=O)O)C(C(=O)O)(O1)[C@H](OCCC[C@@H](C)C[C@@H](C)CC)[C@H]2O)[C@@H](OC(C)=O)[C@H](C)Cc1ccccc1 (stereo partly drawn) | 0.2 nM | 38% | 1 | – |
| C=C(CCC12OC(C(=O)O)C(O)(C(=O)O)C(C(=O)O)(O1)[C@H](OC(=O)NC(C)C)[C@H]2O)[C@@H](OC(C)=O)[C@H](C)Cc1ccccc1 (stereo partly drawn) | 8 nM | – | 0.05 | 6 mg/kg |
| C=C(CCC12OC(C(=O)O)C(O)(C(=O)O)C(C(=O)O)(O1)[C@H](OC(=O)CCC)[C@H]2O)[C@@H](OC(=O)CCC)[C@H](C)Cc1ccccc1 (stereo partly drawn) | 9.7 nM | 1% | 0.027 | – |
| C=C(CCC12OC(C(=O)O)C(O)(C(=O)O)C(C(=O)O)(O1)[C@H](OCCC(C)C)[C@H]2O)[C@@H](OC(C)=O)[C@H](C)Cc1ccccc1 (stereo partly drawn) | 2.3 nM | – | 0.09 | 9 mg/kg |
| C=C(CCC12OC(C(=O)O)C(O)(C(=O)O)C(C(=O)O)(O1)[C@H](OC(=O)C(C)C)[C@H]2O)[C@@H](OC(C)=O)[C@H](C)Cc1ccccc1 (stereo partly drawn) | 21 nM | – | 0.02 | 8 mg/kg |
| C=C(CCC12OC(C(=O)O)C(O)(C(=O)O)C(C(=O)O)(O1)[C@H](OC(=O)CCCC)[C@H]2O)[C@@H](OC(C)=O)[C@H](C)Cc1ccccc1 (stereo partly drawn) | – | 40% | – | > 24 mg/kg |
| C=C(CCC12OC(C(=O)O)C(OCCCCCCCCCCCC)(C(=O)O)C(C(=O)O)(O1)[C@H](O)[C@H]2O)[C@@H](OC(C)=O)[C@H](C)Cc1ccccc1 (stereo partly drawn) | 1.2 nM | – | 0.08 | – |
| CCCC(=O)O[C@@H]1[C@@H](O)C2(CCCCc3cccc4ccccc34)OC(C(=O)O)C(O)(C(=O)O)C1(C(=O)O)O2 (stereo partly drawn) | 1800 nM | – | 0.00014 | – |
| C=C(CCC12OC(C(=O)O)C(O)(C(=O)O)C(C(=O)O)(O1)[C@H](OC(=O)NCC)[C@H]2O)[C@@H](OC(C)=O)[C@H](C)Cc1ccccc1 (stereo partly drawn) | 16 nM | – | 0.02 | 11 mg/kg |
| C=C(CCC12OC(C(=O)O)C(O)(C(=O)O)C(C(=O)O)(O1)[C@H](OC(=O)OC)[C@H]2O)[C@@H](OC(C)=O)[C@H](C)Cc1ccccc1 (stereo partly drawn) | 3.5 nM | – | 0.06 | 9 mg/kg |
| C=C(CCC12OC(C(=O)O)C(O)(C(=O)O)C(C(=O)O)(O1)[C@H](OC(=O)NC)[C@H]2O)[C@@H](OC(C)=O)[C@H](C)Cc1ccccc1 (stereo partly drawn) | – | – | – | 11 mg/kg |
| C=C(CCC12OC(C(=O)O)C(O)(C(=O)O)C(C(=O)O)(O1)[C@H](OC(=O)OCC)[C@H]2O)[C@@H](OC(C)=O)[C@H](C)Cc1ccccc1 (stereo partly drawn) | 9.2 nM | – | 0.02 | 9 mg/kg |
| C=C(CCC12OC(C(=O)O)C(O)(C(=O)O)C(C(=O)O)(O1)[C@H](OC(=O)N(C)C)[C@H]2O)[C@@H](OC(C)=O)[C@H](C)Cc1ccccc1 (stereo partly drawn) | – | – | – | > 24 mg/kg |
| C=C(CCC12OC(C(=O)O)C(O)(C(=O)O)C(C(=O)O)(O1)[C@H](OC(C)=O)[C@H]2O)[C@@H](OC(C)=O)[C@H](C)Cc1ccccc1 (stereo partly drawn) | 36.1 nM | – | 0.02 | 18 mg/kg |
| CCCC(=O)O[C@@H]1[C@@H](O)C2(CCCCCCc3ccccc3)OC(C(=O)O)C(O)(C(=O)O)C1(C(=O)O)O2 (stereo partly drawn) | 362 nM | -6% | 0.0008 | – |
| C=C(CCC12OC(C(=O)O)C(O)(C(=O)O)C(C(=O)O)(O1)[C@H](OC(=O)CC)[C@H]2O)[C@@H](OC(C)=O)[C@H](C)Cc1ccccc1 (stereo partly drawn) | 11 nM | – | 0.02 | 12 mg/kg |

| SMILES | IC50 (Squalene synthase) | inhibition in vivo at 24 mg/kg (Mus musculus) | Relative activity [1] | ED50 [2] |
| --- | --- | --- | --- | --- |
| C=C(CCC12OC(C(=O)O)C(O)(C(=O)O)C(C(=O)O)(O1)[C@H](OC(=O)CC(C)C)[C@H]2O)[C@@H](OC(C)=O)[C@H](C)Cc1ccccc1 (stereo partly drawn) | 4.3 nM | – | 0.13 | 11 mg/kg |
| C=C(CCC12OC(C(=O)O)C(O)(C(=O)O)C(C(=O)O)(O1)[C@H](OC(=O)NCC1CC1)[C@H]2O)[C@@H](OC(C)=O)[C@H](C)Cc1ccccc1 (stereo partly drawn) | 17 nM | – | 0.04 | 8 mg/kg |
| C=C(CCC12OC(C(=O)O)C(O)(C(=O)O)C(C(=O)O)(O1)[C@H](OC(=O)[C@@H](C)CC)[C@H]2O)[C@@H](OC(C)=O)[C@H](C)Cc1ccccc1 (stereo partly drawn) | 18 nM | – | 0.04 | 24 mg/kg |
| C=C(CCC12OC(C(=O)O)C(O)(C(=O)O)C(C(=O)O)(O1)[C@H](OC(=O)OCCC[C@@H](C)C[C@@H](C)CC)[C@H]2O)[C@@H](OC(C)=O)[C@H](C)Cc1ccccc1 (stereo partly drawn) | 0.26 nM | -4% | 0.77 | – |
| C=C(CCC12OC(C(=O)O)C(O)(C(=O)O)C(C(=O)O)(O1)[C@H](OC(=O)OC(C)C)[C@H]2O)[C@@H](OC(C)=O)[C@H](C)Cc1ccccc1 (stereo partly drawn) | 3 nM | – | 0.1 | 10 mg/kg |
| C=C(CCC12OC(C(=O)O)C(O)(C(=O)O)C(C(=O)O)(O1)[C@H](OC(=O)NC1CCC1)[C@H]2O)[C@@H](OC(C)=O)[C@H](C)Cc1ccccc1 (stereo partly drawn) | 14 nM | – | 0.05 | 6 mg/kg |
| C=C(CCC12OC(C(=O)O)C(O)(C(=O)O)C(C(=O)O)(O1)[C@H](OCCCC)[C@H]2O)[C@@H](OC(C)=O)[C@H](C)Cc1ccccc1 (stereo partly drawn) | 2 nM | – | 0.08 | 12 mg/kg |
| C=C(C)CC(=O)O[C@@H]1[C@@H](O)C2(CCC(=C)[C@@H](OC(C)=O)[C@H](C)Cc3ccccc3)OC(C(=O)O)C(O)(C(=O)O)C1(C(=O)O)O2 (stereo partly drawn) | 5.6 nM | – | 0.06 | 12 mg/kg |
| CC(/C=C/CCC(=O)O[C@@H]1[C@@H](O)C2(CCCCC(C)Cc3ccccc3)OC(C(=O)O)C(O)(C(=O)O)C1(C(=O)O)O2)CCCc1ccccc1 (stereo partly drawn) | 0.14 nM | 8% | 1 | – |
| CC[C@H](C)C[C@H](C)CCC(=O)O[C@@H]1[C@@H](O)C2(CCCCCCc3ccccc3)OC(C(=O)O)C(O)(C(=O)O)C1(C(=O)O)O2 (stereo partly drawn) | 1.8 nM | -2% | 0.144 | – |
| C=C(CCC12OC(C(=O)O)C(O)(C(=O)O)C(C(=O)O)(O1)[C@H](OC(=O)NCc1ccccc1)[C@H]2O)[C@@H](OC(C)=O)[C@H](C)Cc1ccccc1 (stereo partly drawn) | 1.6 nM | – | 0.14 | 40 mg/kg |
| C=C(CCC12OC(C(=O)O)C(O)(C(=O)O)C(C(=O)O)(O1)[C@H](OC(=O)NC1CC1)[C@H]2O)[C@@H](OC(C)=O)[C@H](C)Cc1ccccc1 (stereo partly drawn) | 3.2 nM | – | 0.09 | 11 mg/kg |
| C=C(CCC12OC(C(=O)O)C(O)(C(=O)O)C(C(=O)O)(O1)[C@H](OC(=O)CCCOC)[C@H]2O)[C@@H](OC(C)=O)[C@H](C)Cc1ccccc1 (stereo partly drawn) | 25 nM | – | 0.03 | 20 mg/kg |
| C=C(CCC12OC(C(=O)O)C(O)(C(=O)O)C(C(=O)O)(O1)[C@H](OC(=O)NCCCCCCCCCCCCCC)[C@H]2O)[C@@H](OC(C)=O)[C@H](C)Cc1ccccc1 (stereo partly drawn) | 0.28 nM | 12% | 0.5 | – |
| C=C(CCC12OC(C(=O)O)C(O)(C(=O)O)C(C(=O)O)(O1)[C@H](OC(=O)CCC)[C@H]2O)[C@@H](OC(C)=O)[C@H](C)Cc1ccccc1 (stereo partly drawn) | 9.2 nM | – | 0.07 | 4.5 mg/kg |
| C=C(CCC12OC(C(=O)O)C(O)(C(=O)O)C(C(=O)O)(O1)[C@H](OCCC)[C@H]2O)[C@@H](OC(C)=O)[C@H](C)Cc1ccccc1 (stereo partly drawn) | 10 nM | – | 0.05 | 8 mg/kg |
| C=C(CCC12OC(C(=O)O)C(O)(C(=O)O)C(C(=O)O)(O1)[C@H](OC(=O)NCCC[C@@H](C)C[C@@H](C)CC)[C@H]2O)[C@@H](OC(C)=O)[C@H](C)Cc1ccccc1 (stereo partly drawn) | 0.8 nM | -2% | 0.25 | – |
| CC[C@H](C)C[C@H](C)CCC(=O)O[C@@H]1[C@@H](O)C2(CCCCc3ccccc3)OC(C(=O)O)C(O)(C(=O)O)C1(C(=O)O)O2 (stereo partly drawn) | 137 nM | – | 0.002 | – |
